50 molecules from ChEMBL document CHEMBL4261508, “Pyrazolo[3,4-d]pyrimidines as sigma-1 receptor ligands for the treatment of pain. Part 2: Introduction of cyclic substituents in position 4” (Medchemcomm, 2017) can be followed below.

Molecules are shown by their SMILES. Calls of active or inactive are those of the source.

By Ki is commonly meant a measure of affinity in units of concentration, obtained from inhibition or displacement. What is called inhibition is the percentage by which the read-out fell short of the control.

The target in data set [1] is Sigma non-opioid intracellular receptor 1 (Homo sapiens, UniProt Q99720). The data set is described as follows: Displacement of [3H]-(+)-pentazocine from recombinant human sigma1 receptor expressed in HEK293 cell membranes after 120 mins by microbeta scintillation counting method. Background: Displacement assays read how much labelled ligand stays bound in the presence of the test substance.

The species named for the next data set is Cavia porcellus. The experiment in a line: Displacement of [3H]-DTG from sigma2 receptor in guinea pig brain membranes at 1 uM after 120 mins in presence of sigma1 […] (+)-SKF10047 by microbeta scintillation counting method relative to control. It counts as cell membranes. To be noted: Membrane. In short, it runs like this: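 σ2R binding in guinea pig brain membranes with [³H]-di-o-tolylguanidine as radioligand. Compound tested at 1 μM as % inhibition. Mean of two determinations.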

Data set [2] is described as follows: Stability of the compound assessed as drug degradation at pH 2. The data set is classed as physicochemical. As to conditions: buffer. In short, it runs like this: (§1)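 Chemical stability measured by LC/MS. A 10 mM DMSO stock of compound was diluted into phosphate buffer pH 7.4 or 0.01 M HCl pH 2.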
Data set [3] in a line: Stability of the compound assessed as drug degradation at pH 7.4. To be noted: buffer. It counts as physicochemical. In short, it runs like this: as §1
In data set [4] the test system is Mus musculus. The data set is described as follows: Analgesic activity in formalin-induced nociception CD-1 mouse model assessed as reduction in time spent in licking or biting formalin injected hind paw at 40 mg/kg, ip pretreated for 30 mins followed by formalin stimulation measured up to 5 mins. The data set is classed as functional, organism-based.
Data set [5] relates to Mus musculus. The data set is described as follows: Analgesic activity in formalin-induced nociception CD-1 mouse model assessed as reduction in time spent in licking or biting formalin injected hind paw at 40 mg/kg, ip pretreated for 30 mins followed by formalin stimulation measured after 15 to 30 mins relative to control. It counts as functional. More on the design: scale not given: the % may be the effect or the level left. The gist of the method: (§2)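 Mice received drug i.p. (40 mg/kg) or p.o. (80 mg/kg), and formalin was injected intraplantar. Paw licking-biting time in phase II (delayed phase) was scored. Result is % antinociception in treated animals vs vehicle.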

The subject of data set [6] is Mus musculus. The data set is described as follows: Analgesic activity in formalin-induced nociception CD-1 mouse model assessed as reduction in time spent in licking or biting formalin injected hind paw at 80 mg/kg, po pretreated for 30 mins followed by formalin stimulation measured up to 5 mins. The data set is classed as functional, organism-based.
The subject of data set [7] is Mus musculus. The experiment in a line: Analgesic activity in formalin-induced nociception CD-1 mouse model assessed as reduction in time spent in licking or biting formalin injected hind paw at 80 mg/kg, po pretreated for 30 mins followed by formalin stimulation measured after 15 to 30 mins relative to control. It counts as functional. More on the design: scale not given: the % may be the effect or the level left. In short, it runs like this:
as §2

For data set [8], the system named is Mus musculus. The data set is described as follows: Antinociceptive activity in capsaicin-induced nociception pain CD-1 mouse model assessed as increase in paw withdrawal latency at 80 mg/kg, po pretreated for 30 mins followed by capsaicin challenge measured after 15 mins by von frey filament assay relative to control. It counts as functional. The gist of the method:
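Capsaicin test in mice, drug given orally at 80 mg/kg. Mechanical hypersensitivity was read as paw withdrawal latency to upward pressure by von Frey filament. Result is % reduction in drug-treated vs vehicle animals.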

In data set [9] the test system is Mus musculus. The data set is described as follows: Antinociceptive activity in partial sciatic nerve ligation CD-1 mouse model of neuropathic pain assessed as reduction in mechanical hypersensitivity at 80 mg/kg, po administered 8 days post partial sciatic nerve injury measured after 30 mins by von frey filament assay relative to control. It counts as functional. More on the design: scale not given: the % may be the effect or the level left. In short, it runs like this:
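Mice with partial sciatic nerve ligation, drug given orally at 80 mg/kg. Pressure threshold (g) for paw withdrawal to von Frey filament was measured after dosing. It was compared with vehicle response 8 days post-surgery and with pre-ligation baseline to give % reduction of hypersensitivity.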

Chain of Sigma non-opioid intracellular receptor 1 (Q99720 whole entry): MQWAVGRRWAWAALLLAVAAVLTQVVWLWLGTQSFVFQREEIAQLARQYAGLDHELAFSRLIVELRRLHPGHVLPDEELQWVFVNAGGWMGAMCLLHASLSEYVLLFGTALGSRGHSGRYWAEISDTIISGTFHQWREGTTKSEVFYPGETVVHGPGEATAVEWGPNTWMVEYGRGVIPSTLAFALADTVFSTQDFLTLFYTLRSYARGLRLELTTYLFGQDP

Consider `Cc1cccc(-c2ncnc3c2cnn3CCN2CCCCC2)n1`, for which the Ki in [1] is 709 nM.
For the molecule `Cc1ccc(Cl)c(-c2ncnc3c2cnn3CCN2CCCCC2)c1`, the Ki in [1] amounted to 31 nM. The inhibition in the data set listed under Cavia porcellus was found to be 95%. Also, the Stability result in data set [2] and in data set [3] was “Stable” in each case.
On to `Cc1cccc(-c2ncnc3c2cnn3CCN2CCCCC2)c1`, for which the Ki in data set [1] turned out to be 82 nM. Further, the inhibition in the data set filed under Cavia porcellus stood at 82%. Also, the Stability entry in data set [2] and in data set [3] was “Stable” in each case.
Take `c1ccc2c(c1)ncn2-c1ncnc2c1cnn2CCN1CCCCC1`: the Ki in data set [1] came to 112 nM. Moreover, the inhibition in the data set listed under Cavia porcellus is 66%.
Turning to `c1nc(-c2cn[nH]c2)c2cnn(CCN3CCCCC3)c2n1`, the Ki in [1] came to 802 nM.
The same measure, in the same setting: the figure for `c1coc(-c2ncnc3c2cnn3CCN2CCCCC2)n1` is 23800 nM.
As to `N#Cc1ccc(-c2ncnc3c2cnn3CCN2CCCCC2)cc1`, in data set [1], the Ki stood at 558 nM. Further, the inhibition in the data set listed under Cavia porcellus stood at 47%.
Take `Fc1ccc(-c2ncnc3c2cnn3CCN2CCCCC2)c(F)c1`: in data set [1], the Ki is 93 nM. Besides, in the data set listed under Cavia porcellus, the inhibition was 83%. For the same molecule, the Stability result in data set [2] and in [3] was “Stable” in each case.
On to `O=C1CCCN1c1ncnc2c1cnn2CCN1CCCCC1`, for which, in data set [1], the Ki turned out to be 6190 nM.
For `c1ccc2c(-c3ncnc4c3cnn4CCN3CCCCC3)cncc2c1`, the Ki in data set [1] was 666 nM.
In the case of `Cc1ccc(C)c(-c2ncnc3c2cnn3CCN2CCCCC2)c1`, in data set [1], the Ki turned out to be 63 nM. Also, the inhibition in the data set filed under Cavia porcellus turned out to be 89%. Besides, the Stability entry in data set [2] and in data set [3] was “Stable” throughout.
As for `c1ccc(-c2ncnc3c2cnn3CCN2CCCCC2)nc1`, the Ki in data set [1] is 634 nM.
Take `Clc1ccc(-c2ncnc3c2cnn3CCN2CCCCC2)s1`: in data set [1], the Ki turned out to be 35 nM. In addition, the Stability entry in [2] and in [3] was “Stable” each time.
In the case of `Fc1ccc(-c2ncnc3c2cnn3CCN2CCCCC2)cc1`, the Ki in data set [1] is 95 nM. In addition, in the data set filed under Cavia porcellus, the inhibition was 75%. The Stability result in [2] and in data set [3] was “Stable” in each case.
For the molecule `c1cn(-c2ncnc3c2cnn3CCN2CCCCC2)cn1`, the Ki in data set [1] was found to be 13800 nM.
`Cn1cccc1-c1ncnc2c1cnn2CCN1CCCCC1`: the inhibition constant (Ki) in [1] is 31 nM. Besides, the Stability result in [2] and in [3] was “Stable” in each case.
As to `Cn1nc(C(F)(F)F)cc1-c1ncnc2c1cnn2CCN1CCCCC1`, the Ki in data set [1] amounted to 137 nM.
Regarding `Fc1cc(Cl)ccc1-c1ncnc2c1cnn2CCN1CCCCC1`, the Ki in [1] was determined as 112 nM. Moreover, in the data set filed under Cavia porcellus, the inhibition was determined as 73%.
As for `Cc1ccccc1-c1ncnc2c1cnn2CCN1CCCCC1`, the Ki in data set [1] turned out to be 74 nM. In the data set listed under Cavia porcellus, the inhibition amounted to 83%. The Stability result in data set [2] and in [3] was “Stable” each time.
For the molecule `Cn1cc(-c2ncnc3c2cnn3CCN2CCCCC2)cn1`, the Ki in data set [1] stood at 9460 nM.
For the molecule `FC(F)(F)c1ccccc1-c1ncnc2c1cnn2CCN1CCCCC1`, the Ki in data set [1] was found to be 125 nM. In addition, the inhibition in the data set listed under Cavia porcellus stood at 86%.
Consider `Clc1ccc(-c2ncnc3c2cnn3CCN2CCCCC2)cc1`, for which the Ki in data set [1] turned out to be 43 nM. Further, the inhibition in the data set listed under Cavia porcellus came to 74%. Moreover, the Stability result in data set [2] and in data set [3] was “Stable” in each case.
In the case of `COc1ccc(-c2ncnc3c2cnn3CCN2CCCCC2)cc1`, the Ki in data set [1] stood at 531 nM. In addition, in the data set listed under Cavia porcellus, the inhibition was 58%.
As to `Cc1cc(OCCN2CCOCC2)nn1-c1ccc2ccccc2c1`, the outcome in the data set on Mus musculus [4] and in the data set with Mus musculus [6] was Active. The Activity in the data set on Mus musculus [5] stood at 50%; with Mus musculus [7] it was 66%; in the data set with Mus musculus [8], 48%; with Mus musculus [9], 62%. The Stability entry in [2] and in data set [3] was “Stable” throughout.
In the case of `Cc1noc(C)c1-c1ncnc2c1cnn2CCN1CCCCC1`, in [1], the Ki stood at 72 nM. Also, the Stability entry in data set [2] and in data set [3] was “Stable” in each case.
For `c1csc(-c2ncnc3c2cnn3CCN2CCCCC2)n1`, in [1], the Ki worked out at 1830 nM.
With `Fc1ccc(-c2ncnc3c2cnn3CCN2CCCCC2)cc1C(F)(F)F`, the Ki in [1] amounted to 57 nM. In the data set listed under Cavia porcellus, the inhibition turned out to be 87%. For the same molecule, the Stability entry in [2] and in [3] was “Stable” throughout.
With `c1ccc(C2CCN(c3ncnc4c3cnn4CCN3CCCCC3)C2)cc1` (centres undefined), the Ki in data set [1] worked out at 294 nM. Besides, in the data set filed under Cavia porcellus, the inhibition is 71%.
Turning to `c1cc(-c2ncnc3c2cnn3CCN2CCCCC2)ccn1`, the Ki in data set [1] came out at 1720 nM.
On to `COc1cc(F)ccc1-c1ncnc2c1cnn2CCN1CCCCC1`, for which the Ki in data set [1] is 39 nM. Further, the inhibition in the data set filed under Cavia porcellus is 87%. Further, the Stability entry in data set [2] and in [3] was “Stable” throughout.
As to `c1cncc(-c2ncnc3c2cnn3CCN2CCCCC2)c1`, in data set [1], the Ki came out at 926 nM.
The same measure, in the same setting: for `COc1ccc(-c2ncnc3c2cnn3CCN2CCCCC2)cn1` the value was 38300 nM; for `Cn1cnc(-c2ncnc3c2cnn3CCN2CCCCC2)c1`, 11800 nM.
On to `Cc1cc(F)ccc1-c1ncnc2c1cnn2CCN1CCCCC1`, for which the Ki in data set [1] was 48 nM. Besides, the inhibition in the data set listed under Cavia porcellus was found to be 86%. The Stability result in [2] and in data set [3] was “Stable” throughout.
Regarding `CC(C)(C)C(=O)Nc1ncnc2c1cnn2CCN1CCCCC1`, the Stability result in data set [2] and in data set [3] was “Stable” throughout.
As for `COc1ncccc1-c1ncnc2c1cnn2CCN1CCCCC1`, the Ki in [1] came to 112 nM.
For `c1nc(N2CCCCC2)c2cnn(CCN3CCCCC3)c2n1`, in data set [1], the Ki came out at 200 nM. Besides, the inhibition in the data set filed under Cavia porcellus worked out at 67%.
Take `CC1(C)CCN(c2ncnc3c2cnn3CCN2CCCCC2)C1`: the Ki in data set [1] was found to be 165 nM. Moreover, the inhibition in the data set listed under Cavia porcellus stood at 58%.
Consider `CNC1CCN(c2ncnc3c2cnn3CCN2CCCCC2)C1` (centres undefined), for which the Ki in [1] amounted to 25800 nM.
For the molecule `FC1(F)CCN(c2ncnc3c2cnn3CCN2CCCCC2)CC1`, the inhibition constant Ki in data set [1] stood at 108 nM. Also, the inhibition in the data set listed under Cavia porcellus came to 67%.
Consider `Cn1cncc1-c1ncnc2c1cnn2CCN1CCCCC1`, for which the Ki in data set [1] stood at 715 nM.
Same read-out and setting: for `Cc1ccncc1-c1ncnc2c1cnn2CCN1CCCCC1` the value was 707 nM.
Regarding `c1ccc(-c2ncnc3c2cnn3CCN2CCCCC2)cc1`, the Ki in data set [1] was 100 nM. Moreover, the inhibition in the data set listed under Cavia porcellus amounted to 69%.
In the case of `Cc1ccc(C)n1-c1ncnc2c1cnn2CCN1CCCCC1`, the Ki in data set [1] amounted to 740 nM.
Take `c1nc(-c2cnsc2)c2cnn(CCN3CCCCC3)c2n1`: in [1], the Ki is 475 nM. Besides, in the data set listed under Cavia porcellus, the inhibition came out at 40%.
For `Cc1cncc(-c2ncnc3c2cnn3CCN2CCCCC2)c1`, in data set [1], the Ki is 447 nM.
On the same count and under the same terms, for `Cc1ncccc1-c1ncnc2c1cnn2CCN1CCCCC1` the value was 732 nM.
As for `CC(C)n1cc(-c2ncnc3c2cnn3CCN2CCCCC2)cn1`, the Ki in data set [1] was 2910 nM.
Consider `Clc1ccccc1-c1ncnc2c1cnn2CCN1CCCCC1`, for which, in data set [1], the Ki stood at 76 nM. In the data set listed under Cavia porcellus, the inhibition worked out at 92%. Besides, the Stability result in data set [2] and in data set [3] was “Stable” each time.
On to `CCOc1ccccc1-c1ncnc2c1cnn2CCN1CCCCC1`, for which the Ki in data set [1] was found to be 300 nM. Further, the inhibition in the data set listed under Cavia porcellus is 81%.
